Data on 33 molecules can be found in ChEMBL document CHEMBL1240483, “Novel N-phenyl dichloroacetamide derivatives as anticancer reagents: design, synthesis and biological evaluation” (Eur J Med Chem, 2010).

Data set [1] deals with A549. In words: Anticancer activity against human A549 cells after 72 hrs by MTT assay. The format is functional, cell-based. Conditions: A549, 72 h. An outline of the steps: (§1)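 Cells seeded at 3000/well and grown 24 h: A549 in F12-K, BGC-823, KB and BEL-7402 in RPMI 1640, all with 10% FBS at 37 °C in 5% CO2. Drug added at 10 concentrations from 4×10^-4 to 1×10^-7 M and incubated 72 h. MTT added for 4 h at 37 °C, then SDS/isobutanol/HCl lysis overnight. A570 read. IC50 from three independent tests.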

Data set [2] concerns Bel-7402. As to the kind of experiment: Anticancer activity against human Bel7402 cells after 72 hrs by MTT assay. Type of data set: functional, cell-based. Conditions: Bel-7402, 72 h. In a few lines: as §1
Data set [3] has as its system KB. As to the kind of experiment: Anticancer activity against human KB cells after 72 hrs by MTT assay. The format is functional, cell-based. An outline of the steps:
as §1

Data set [4] in a line: Toxicity in intragastrically administered Kunming mouse after 14 days. Type of data set: organism-based. Conditions: in vivo, po.
For data set [5], the system named is BGC-823. As to the kind of experiment: Anticancer activity against human BGC823 cells after 72 hrs by MTT assay. The format is functional, cell-based. To be noted: BGC-823, 72 h. In a few lines:
as §1

Data set [6] concerns A549. In words: Induction of apoptosis in human A549 cells assessed as early apoptotic cells at 15 uM after 24 hrs by annexin-V/propidium iodide based FACS analysis. The format is functional. An outline of the steps: (§2)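 A549 cells (F12-K, 10% FBS, 37 °C, 5% CO2) treated at 0, 10, 15 or 30 μM for 24 or 48 h, then trypsinized and resuspended in PBS. Stained with Annexin V-FITC/PI kit and analysed by flow cytometry. Early apoptotic cells counted in the Q4 quadrant.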

Data set [7] deals with A549. As to the kind of experiment: Induction of apoptosis in human A549 cells assessed as early apoptotic cells at 30 uM after 24 hrs by annexin-V/propidium iodide based FACS analysis. The format is functional. In a few lines:
as §2

The test system of data set [8] is A549. As to the kind of experiment: Induction of apoptosis in human A549 cells assessed as late apoptotic cells at 15 uM after 24 hrs by annexin-V/propidium iodide based FACS analysis. The format is functional. In a few lines: (§3)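 A549 cells grown in F12-K with 10% FBS at 37 °C under 5% CO2. Exposed for 24 or 48 h to 0, 10, 15 or 30 μM, then trypsinized, pelleted and stained with Annexin V-FITC/PI for flow cytometry. Late apoptotic cells taken as the Q2 quadrant.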

For data set [9], the system named is A549. In words: Induction of apoptosis in human A549 cells assessed as early apoptotic cells at 10 uM after 24 hrs by annexin-V/propidium iodide based FACS analysis. The format is functional. An outline of the steps:
as §2

Data set [10] deals with A549. In words: Induction of apoptosis in human A549 cells assessed as early apoptotic cells at 30 uM after 48 hrs by annexin-V/propidium iodide based FACS analysis. Type of data set: functional. In a few lines:
as §2

Data set [11] relates to A549. As to the kind of experiment: Induction of apoptosis in human A549 cells assessed as late apoptotic cells at 30 uM after 24 hrs by annexin-V/propidium iodide based FACS analysis. Type of data set: functional. An outline of the steps: as §3
Data set [12] concerns A549. As to the kind of experiment: Induction of apoptosis in human A549 cells assessed as early apoptotic cells at 10 uM after 48 hrs by annexin-V/propidium iodide based FACS analysis. The format is functional. An outline of the steps:
as §2

Data set [13] has as its system A549. As to the kind of experiment: Induction of apoptosis in human A549 cells assessed as early apoptotic cells at 15 uM after 48 hrs by annexin-V/propidium iodide based FACS analysis. Type of data set: functional. In a few lines: as §2
Data set [14] has as its system A549. In words: Induction of apoptosis in human A549 cells assessed as late apoptotic cells at 30 uM after 48 hrs by annexin-V/propidium iodide based FACS analysis. The format is functional. In a few lines:
as §3

For data set [15], the system named is A549. In words: Induction of apoptosis in human A549 cells assessed as late apoptotic cells at 10 uM after 24 hrs by annexin-V/propidium iodide based FACS analysis. The format is functional. In a few lines:
as §3

The subject of data set [16] is A549. As to the kind of experiment: Induction of apoptosis in human A549 cells assessed as late apoptotic cells at 10 uM after 48 hrs by annexin-V/propidium iodide based FACS analysis. Type of data set: functional. In a few lines:
as §3

Data set [17] concerns A549. In words: Induction of apoptosis in human A549 cells assessed as late apoptotic cells at 15 uM after 48 hrs by annexin-V/propidium iodide based FACS analysis. The format is functional. In a few lines: as §3

As for `O=C(Nc1ccccc1)C(Cl)Cl`, it took 130 µM to reach half-maximal inhibition in [1] (IC50).

In [1], `O=C(Nc1ccccc1F)C(Cl)Cl` displayed a 50% inhibitory concentration (IC50) of 87.5 µM.

Turning to `O=C(Nc1ccccc1Br)C(Cl)Cl`, the figures for the IC50 in [2], in data set [1] and in data set [3] were 38.2 µM, 37 µM and 67.9 µM, respectively.

In the case of `O=C(Nc1ccccc1[N+](=O)[O-])C(Cl)Cl`, the IC50 stood at 194 µM in data set [2], 198 µM in data set [1] and 253 µM in data set [3].

In [1], `O=C(Nc1ccccc1NC(=O)C(Cl)Cl)C(Cl)Cl` registered a half-inhibitory concentration (IC50) of 131 µM.

Take `Cc1cccc(NC(=O)C(Cl)Cl)c1`: the concentration for half-maximal inhibition (IC50) in [1] is 41.1 µM. This IC50 lies about 3.2-fold lower than the previous one.

`O=C(Nc1cccc(Cl)c1)C(Cl)Cl`: the values for the IC50 in data set [2] and in data set [1] were 44.5 µM and 14.8 µM, respectively. The molecule also showed an LD50 at 336 h in [4] of 4550 mg/kg.

As to `O=C(Nc1cccc(Br)c1)C(Cl)Cl`, the 50% inhibitory concentration (IC50) in data set [2] was determined as 7.72 µM; in data set [5] it was 95.3 µM; in data set [1], 7.8 µM; in data set [3], 8.18 µM.

Consider `O=C(Nc1cccc(I)c1)C(Cl)Cl`, for which the IC50 in data set [2] turned out to be 5.39 µM; in data set [5], 58.8 µM; in data set [1], 4.76 µM; in data set [3] it was 5.25 µM. The Activity in data set [6] is listed as 9.2%; in data set [7], 15.2%; in data set [8], 19.3%; in [9], 10.8%; in [10], 10.6%; in data set [11], 20.3%. The Activity in data set [12] stood at 7.8%; in data set [13] it was 8.7%; in [14] it was 35.6%; in data set [15], 8.6%; in data set [16] it was 17.6%; in data set [17], 22.6%. Also, the LD50 at 336 h in data set [4] turned out to be 1120 mg/kg.

In the case of `N#Cc1cccc(NC(=O)C(Cl)Cl)c1`, the half-inhibitory concentration (IC50) was 48.4 µM in data set [2], 66.5 µM in data set [1] and 60.9 µM in data set [3].

On to `C#Cc1cccc(NC(=O)C(Cl)Cl)c1`, for which the IC50 in data set [2] came to 4.74 µM; in data set [5], 172 µM; in data set [1], 11.2 µM; in data set [3] it was 6.26 µM.

In the case of `O=C(Nc1cccc([N+](=O)[O-])c1)C(Cl)Cl`, the IC50 in [2] turned out to be 15.7 µM; in [5], 123 µM; in [1], 18 µM; in [3], 44.7 µM.

On to `COc1cccc(NC(=O)C(Cl)Cl)c1`, for which the IC50 came to 54.8 µM in [2], 179 µM in data set [5], 25.8 µM in data set [1] and 57.7 µM in data set [3].

As for `O=C(Nc1cccc(C(F)(F)F)c1)C(Cl)Cl`, the IC50 in [2] turned out to be 5.97 µM; in data set [5], 143 µM; in data set [1], 12.2 µM; in data set [3], 8.86 µM.

Consider `O=C(Nc1cccc(OC(F)(F)F)c1)C(Cl)Cl`, for which the IC50 is 10.3 µM in data set [2], 142 µM in [5], 15.1 µM in data set [1] and 7.41 µM in [3].

For the molecule `O=C(Nc1cccc(SC(F)(F)F)c1)C(Cl)Cl`, the IC50 came out at 6.54 µM in data set [2], 123 µM in data set [5], 14.1 µM in data set [1] and 4.84 µM in [3].

In the case of `O=C(Nc1cccc(S(=O)(=O)C(F)(F)F)c1)C(Cl)Cl`, the half-maximal inhibitory concentration (IC50) in [2] was 9.01 µM; in [5] it was 64 µM; in [1], 6.53 µM; in data set [3], 20.6 µM.

In data set [1], `Cc1ccc(NC(=O)C(Cl)Cl)cc1` had an IC50 of 48.9 µM.

As for `O=C(Nc1ccc(F)cc1)C(Cl)Cl`, in data set [1], 68.4 µM corresponded to half-maximal inhibition (IC50).

As to `O=C(Nc1ccc(Cl)cc1)C(Cl)Cl`, the results for the IC50 in data set [2], in data set [1] and in data set [3] were 49.6 µM, 20.4 µM and 60.8 µM, respectively.

`O=C(Nc1ccc(Br)cc1)C(Cl)Cl`: the IC50 in [2] is 9.77 µM; in data set [1], 13.7 µM; in data set [3], 21.7 µM.

On to `O=C(Nc1ccc(I)cc1)C(Cl)Cl`, for which the half-inhibitory concentration (IC50) in data set [2] was 11.9 µM; in data set [5], 222 µM; in data set [1], 12.5 µM; in data set [3] it was 66.2 µM.

Turning to `O=C(Nc1ccc([N+](=O)[O-])cc1)C(Cl)Cl`, the IC50 came out at 29.5 µM in [2], 190 µM in [5], 34.4 µM in [1] and 60.6 µM in [3].

With `COc1ccc(NC(=O)C(Cl)Cl)cc1`, the figures for the half-inhibitory concentration (IC50) in [2], in [1] and in data set [3] were 192 µM, 80.9 µM and 278 µM, respectively.

With `O=C(Nc1ccc(SC(F)(F)F)cc1)C(Cl)Cl`, the IC50 was determined as 3.61 µM in [2], 203 µM in [5], 10.6 µM in [1] and 2.08 µM in [3].

For `O=C(Nc1ccc(S(=O)(=O)C(F)(F)F)cc1)C(Cl)Cl`, the IC50 in data set [2] is 72.8 µM; in [5], 146 µM; in [1], 8.5 µM; in data set [3] it was 9.71 µM.

On to `O=C(Nc1cccc(Cl)c1Cl)C(Cl)Cl`, for which the figures for the IC50 in data set [2] and in data set [3] were 180 µM and 217 µM, respectively.

As to `O=C(Nc1ccc(Cl)c(Cl)c1)C(Cl)Cl`, the IC50 in data set [2] amounted to 7.37 µM; in data set [5], 177 µM; in data set [1] it was 5.09 µM; in [3], 7.05 µM.

For `O=C(Nc1cc(Cl)cc(Cl)c1)C(Cl)Cl`, the IC50 in data set [2] was determined as 4.65 µM; in data set [5], 60.1 µM; in [1], 4.4 µM; in [3], 4.53 µM.

Take `O=C(Nc1cc(Cl)ccc1Cl)C(Cl)Cl`: the IC50 in data set [2] was found to be 18.2 µM; in [1], 12.4 µM; in data set [3], 11.5 µM.

`O=C(Nc1cccc(S(=O)(=O)c2cccc(NC(=O)C(Cl)Cl)c2)c1)C(Cl)Cl`: the half-inhibitory concentration (IC50) in [2] was 15.9 µM; in [5], 198 µM; in data set [1], 5.89 µM; in data set [3] it was 24 µM.

Molecule `O=C(Nc1ccccc1Cl)C(Cl)Cl` yielded a 50% inhibitory concentration (IC50) in data set [1] of 50.1 µM.

Regarding `O=C([O-])C(Cl)Cl.[Na+]` [SODIUM DICHLOROACETATE], the IC50 came to 860 µM in data set [2], 1050 µM in data set [5], 1010 µM in [1] and 1420 µM in data set [3].
